Experimental data from ChEMBL document CHEMBL3734675, “Synthesis, antimycobacterial and antibacterial activity of fluoroquinolone derivatives containing an 3-alkoxyimino-4-(cyclopropylanimo)methylpyrrolidine moiety” (2015).
In brackets after ≈: the same amount, converted by molar mass.

Tests used:
Assay type in all cases: functional
[1] = system: Escherichia coli; test: Antibacterial activity against Escherichia coli ATCC 25922 after 18 to 24 hrs by two-fold serial dilution method
Summary of the method: (§1)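 Twofold serial dilution in agar media against Gram-positive and Gram-negative strains. Plates incubated at 35 °C for 18–24 h. MIC read as the lowest compound concentration giving complete inhibition of bacterial growth.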

[2] = system: Escherichia coli; test: Antibacterial activity against extended-spectrum beta-lactamase producing Escherichia coli 14-1 after 18 to 24 hrs by two-fold serial dilution method; summary of the method: as §1
[3] = system: Escherichia coli; test: Antibacterial activity against extended-spectrum beta-lactamase producing Escherichia coli 14-2 after 18 to 24 hrs by two-fold serial dilution method; summary of the method: as §1
[4] = system: Escherichia coli; test: Antibacterial activity against Escherichia coli 14-1 after 18 to 24 hrs by two-fold serial dilution method; summary of the method: as §1
[5] = system: Escherichia coli; test: Antibacterial activity against Escherichia coli 14-2 after 18 to 24 hrs by two-fold serial dilution method; summary of the method: as §1
[6] = system: Klebsiella pneumoniae; test: Antibacterial activity against extended-spectrum beta-lactamase producing Klebsiella pneumoniae 14-17 after 18 to 24 hrs by two-fold serial dilution method; summary of the method: as §1
[7] = system: Klebsiella pneumoniae; test: Antibacterial activity against extended-spectrum beta-lactamase producing Klebsiella pneumoniae 14-18 after 18 to 24 hrs by two-fold serial dilution method; summary of the method: as §1
[8] = system: Klebsiella pneumoniae; test: Antibacterial activity against extended-spectrum beta-lactamase producing Klebsiella pneumoniae 14-19 after 18 to 24 hrs by two-fold serial dilution method; summary of the method: as §1
[9] = system: Klebsiella pneumoniae; test: Antibacterial activity against Klebsiella pneumoniae 14-1 after 18 to 24 hrs by two-fold serial dilution method; summary of the method: as §1
[10] = system: Klebsiella pneumoniae; test: Antibacterial activity against Klebsiella pneumoniae 14-2 after 18 to 24 hrs by two-fold serial dilution method; summary of the method: as §1
[11] = system: Klebsiella pneumoniae; test: Antibacterial activity against Klebsiella pneumoniae 14-3 after 18 to 24 hrs by two-fold serial dilution method; summary of the method: as §1
[12] = system: Klebsiella pneumoniae; test: Antibacterial activity against Klebsiella pneumoniae 14-4 after 18 to 24 hrs by two-fold serial dilution method; summary of the method: as §1
[13] = system: Pseudomonas aeruginosa; test: Antibacterial activity against Pseudomonas aeruginosa ATCC 27853 after 18 to 24 hrs by two-fold serial dilution method; summary of the method: as §1
[14] = system: Pseudomonas aeruginosa; test: Antibacterial activity against Pseudomonas aeruginosa 14-9 after 18 to 24 hrs by two-fold serial dilution method; summary of the method: as §1
[15] = system: Pseudomonas aeruginosa; test: Antibacterial activity against Pseudomonas aeruginosa 14-14 after 18 to 24 hrs by two-fold serial dilution method; summary of the method: as §1
[16] = system: Pseudomonas aeruginosa; test: Antibacterial activity against Pseudomonas aeruginosa 14-15 after 18 to 24 hrs by two-fold serial dilution method; summary of the method: as §1
[17] = system: Pseudomonas aeruginosa; test: Antibacterial activity against Pseudomonas aeruginosa 14-16 after 18 to 24 hrs by two-fold serial dilution method; summary of the method: as §1
[18] = system: Staphylococcus aureus; test: Antibacterial activity against Staphylococcus aureus CMCC 26003 after 18 to 24 hrs by two-fold serial dilution method; summary of the method: as §1
[19] = system: Staphylococcus aureus; test: Antibacterial activity against methicillin-sensitive Staphylococcus aureus 14-1 after 18 to 24 hrs by two-fold serial dilution method; summary of the method: as §1
[20] = system: Staphylococcus aureus; test: Antibacterial activity against methicillin-sensitive Staphylococcus aureus 14-3 after 18 to 24 hrs by two-fold serial dilution method; summary of the method: as §1
[21] = system: Staphylococcus aureus; test: Antibacterial activity against methicillin-sensitive Staphylococcus aureus 14-4 after 18 to 24 hrs by two-fold serial dilution method; summary of the method: as §1
[22] = system: Staphylococcus aureus; test: Antibacterial activity against methicillin-resistant Staphylococcus aureus 14-4 after 18 to 24 hrs by two-fold serial dilution method
Summary of the method: (§2)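 Agar media, standard twofold serial dilution. MIC is the lowest concentration giving complete inhibition of bacterial growth after incubation at 35 °C for 18–24 h. Ciprofloxacin and levofloxacin were run as comparators.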

[23] = system: Staphylococcus aureus; test: Antibacterial activity against methicillin-resistant Staphylococcus aureus 14-5 after 18 to 24 hrs by two-fold serial dilution method; summary of the method: as §2
[24] = system: Staphylococcus epidermidis; test: Antibacterial activity against methicillin-sensitive Staphylococcus epidermidis 14-2 after 18 to 24 hrs by two-fold serial dilution method; summary of the method: as §1
[25] = system: Staphylococcus epidermidis; test: Antibacterial activity against methicillin-resistant Staphylococcus epidermidis 14-21 after 18 to 24 hrs by two-fold serial dilution method; summary of the method: as §2
[26] = system: Staphylococcus epidermidis; test: Antibacterial activity against methicillin-resistant Staphylococcus epidermidis 14-22 after 18 to 24 hrs by two-fold serial dilution method; summary of the method: as §2
[27] = system: Staphylococcus epidermidis; test: Antibacterial activity against methicillin-resistant Staphylococcus epidermidis 14-37 after 18 to 24 hrs by two-fold serial dilution method; summary of the method: as §2
[28] = system: Staphylococcus epidermidis; test: Antibacterial activity against methicillin-resistant Staphylococcus epidermidis 14-39 after 18 to 24 hrs by two-fold serial dilution method; summary of the method: as §2
[29] = system: Streptococcus pneumoniae; test: Antibacterial activity against methicillin-resistant Streptococcus pneumoniae ATCC 19615 after 18 to 24 hrs by two-fold serial dilution method; summary of the method: as §2
[30] = system: Enterococcus faecium; test: Antibacterial activity against Enterococcus faecium 14-2 after 18 to 24 hrs by two-fold serial dilution method; summary of the method: as §1
[31] = system: Enterococcus faecium; test: Antibacterial activity against Enterococcus faecium 14-5 after 18 to 24 hrs by two-fold serial dilution method; summary of the method: as §1
[32] = system: Enterococcus faecium; test: Antibacterial activity against Enterococcus faecium 14-6 after 18 to 24 hrs by two-fold serial dilution method; summary of the method: as §1
[33] = system: Enterococcus faecalis; test: Antibacterial activity against Enterococcus faecalis 14-1 after 18 to 24 hrs by two-fold serial dilution method; summary of the method: as §1
[34] = system: Enterococcus faecalis; test: Antibacterial activity against Enterococcus faecalis 14-2 after 18 to 24 hrs by two-fold serial dilution method; summary of the method: as §1
[35] = system: Mycobacterium tuberculosis; test: Antimycobacterial activity against Mycobacterium tuberculosis H37Rv ATCC 27294 incubated for 7 days by microplate Alamar Blue assay; conditions: H37Rv ATCC 27294, 168 h
Summary of the method: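 Fluorescence read-out. MIC is the lowest concentration that reduces fluorescence by at least 90% relative to the mean of replicate bacterium-only controls. Isoniazid and rifampicin were included as reference drugs.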

SMILES | MIC [1] [µg/mL] | MIC [2] [µg/mL] | MIC [3] [µg/mL] | MIC [4] [µg/mL] | MIC [5] [µg/mL] | MIC [6] [µg/mL] | MIC [7] [µg/mL] | MIC [8] [µg/mL] | MIC [9] [µg/mL] | MIC [10] [µg/mL] | MIC [11] [µg/mL] | MIC [12] [µg/mL] | MIC [13] [µg/mL] | MIC [14] [µg/mL] | MIC [15] [µg/mL] | MIC [16] [µg/mL] | MIC [17] [µg/mL] | MIC [18] [µg/mL] | MIC [19] [µg/mL] | MIC90 [35] [µg/mL] | other results
CO/N=C1/CN(c2c(F)cc3c(=O)c(C(=O)O)cn4c3c2OC[C@@H]4CF)CC1(C)CNC1CC1 (stereo not given in full) | 2 (≈ 4.2 µM) | 8 (≈ 16.8 µM) | > 128 | > 128 | > 128 | 32 (≈ 67.2 µM) | 32 (≈ 67.2 µM) | > 128 | > 128 | > 128 | 128 (≈ 269 µM) | 128 (≈ 269 µM) | 32 (≈ 67.2 µM) | 32 (≈ 67.2 µM) | 128 (≈ 269 µM) | 128 (≈ 269 µM) | 64 (≈ 134 µM) | < 0.008 | 4 (≈ 8.39 µM) | – | MIC [20]: 0.03 µg/mL (≈ 0.063 µM); MIC [21]: 0.03 µg/mL (≈ 0.063 µM); MIC [22]: 8 µg/mL (≈ 16.8 µM); MIC [23]: 4 µg/mL (≈ 8.39 µM); MIC [24]: 16 µg/mL (≈ 33.6 µM); MIC [25]: 16 µg/mL (≈ 33.6 µM); MIC [26]: 4 µg/mL (≈ 8.39 µM); MIC [27]: 16 µg/mL (≈ 33.6 µM); MIC [28]: 2 µg/mL (≈ 4.2 µM); MIC [29]: 0.25 µg/mL (≈ 0.525 µM); MIC [30]: 8 µg/mL (≈ 16.8 µM); MIC [31]: 4 µg/mL (≈ 8.39 µM); MIC [32]: 16 µg/mL (≈ 33.6 µM); MIC [33]: 16 µg/mL (≈ 33.6 µM); MIC [34]: 0.5 µg/mL (≈ 1.05 µM)
CO/N=C1/CN(c2c(F)cc3c(=O)c(C(=O)O)cn(C4CC4)c3c2OC)CC1CNC1CC1 (stereo not given) | 32 (≈ 69.8 µM) | 128 (≈ 279 µM) | > 128 | > 128 | > 128 | > 128 | > 128 | > 128 | > 128 | > 128 | > 128 | > 128 | 128 (≈ 279 µM) | 128 (≈ 279 µM) | 128 (≈ 279 µM) | 128 (≈ 279 µM) | 128 (≈ 279 µM) | 8 (≈ 17.4 µM) | > 128 | > 32 | MIC [20]: > 128 µg/mL; MIC [21]: > 128 µg/mL; MIC [23]: > 128 µg/mL; MIC [24]: > 128 µg/mL; MIC [25]: > 128 µg/mL; MIC [26]: > 128 µg/mL; MIC [27]: > 128 µg/mL; MIC [28]: > 128 µg/mL; MIC [29]: 64 µg/mL (≈ 140 µM); MIC [30]: > 128 µg/mL; MIC [31]: > 128 µg/mL; MIC [32]: > 128 µg/mL; MIC [33]: > 128 µg/mL; MIC [34]: 64 µg/mL (≈ 140 µM)
CO/N=C1/CN(c2nc3c(cc2F)c(=O)c(C(=O)O)cn3C2CC2)CC1CNC1CC1 (stereo not given) | 0.5 (≈ 1.16 µM) | 16 (≈ 37.3 µM) | > 128 | > 128 | > 128 | 16 (≈ 37.3 µM) | 16 (≈ 37.3 µM) | 32 (≈ 74.5 µM) | 128 (≈ 298 µM) | 128 (≈ 298 µM) | 128 (≈ 298 µM) | > 128 | 16 (≈ 37.3 µM) | 8 (≈ 18.6 µM) | 32 (≈ 74.5 µM) | 32 (≈ 74.5 µM) | 32 (≈ 74.5 µM) | < 0.008 | 8 (≈ 18.6 µM) | 0.44 (≈ 1.02 µM) | MIC [20]: 4 µg/mL (≈ 9.31 µM); MIC [21]: 8 µg/mL (≈ 18.6 µM); MIC [22]: > 128 µg/mL; MIC [23]: 8 µg/mL (≈ 18.6 µM); MIC [24]: > 128 µg/mL; MIC [25]: 16 µg/mL (≈ 37.3 µM); MIC [26]: 16 µg/mL (≈ 37.3 µM); MIC [27]: 32 µg/mL (≈ 74.5 µM); MIC [28]: 16 µg/mL (≈ 37.3 µM); MIC [29]: 4 µg/mL (≈ 9.31 µM); MIC [30]: 32 µg/mL (≈ 74.5 µM); MIC [31]: 16 µg/mL (≈ 37.3 µM); MIC [32]: 32 µg/mL (≈ 74.5 µM); MIC [33]: 64 µg/mL (≈ 149 µM); MIC [34]: 0.5 µg/mL (≈ 1.16 µM)
NNC(=O)c1ccncc1 [ISONIAZID] | – | – | – | – | – | – | – | – | – | – | – | – | – | – | – | – | – | – | – | 0.05 (≈ 0.365 µM) | –
CO[C@H]1/C=C/O[C@@]2(C)Oc3c(C)c(O)c4c(O)c(c(/C=N/N5CCN(C)CC5)c(O)c4c3C2=O)NC(=O)/C(C)=C\C=C\[C@H](C)[C@H](O)[C@@H](C)[C@@H](O)[C@@H](C)[C@H](OC(C)=O)[C@@H]1C [RIFAMPIN] | – | – | – | – | – | – | – | – | – | – | – | – | – | – | – | – | – | – | – | 0.05 (≈ 0.0608 µM) | –
